According to paper PMC8245385 (Clinical Drug Investigation, 2021):
Like-named read-outs stand apart in the source and are kept apart here.

Legend:
[1] = cited from earlier work
[2] = cited from earlier work; remark: listed apart in the source
CYP enzymes = details: cited from earlier work
Safety and tolerability = assay type: in vivo, human; details: doravirine 100 mg QD, islatravir 2.25 mg QD, alone or in combination; participants without HIV
Outline: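 Safety was assessed throughout the study by adverse-event monitoring, physical examinations, vital signs, electrocardiography and laboratory safety tests. Investigators graded clinical adverse events as mild, moderate or severe in intensity. The analysis set was all participants given at least one dose of active study drug or placebo. Dosing was oral with water at the same time each day.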

[3] = Plasma pharmacokinetics in the doravirine/islatravir drug interaction study; assay type: in vivo, human
Outline: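 Healthy adults were randomized and blinded. They took oral doravirine 100 mg or placebo QD for 5 days, then islatravir 2.25 mg QD for 14 days, then both for 5 days, with no washout and ≥10 h fasting before dosing on PK days. K2EDTA plasma went to validated LC-MS/MS (islatravir LLOQ 0.10 ng/mL). AUC0–24h used linear-up/log-down; GMRs came from a ln-scale mixed-effects model.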

[4] = cited from earlier work; remark: listed apart in the source
[5] = single oral doses, participants without HIV

For `C#C[C@]1(COP(=O)(O)OP(=O)(O)OP(=O)(O)O)O[C@@H](n2cnc3c(N)nc(F)nc32)C[C@@H]1O` [islatravir-TP], which “Time at which peak intracellular islatravir-TP concentrations were attained” value ([1]; after islatravir administration) is on record?
The value was 6 to 24 h.

And the “Apparent terminal half-life of islatravir-TP” value ([1]; dosed daily to steady state)?
The value was “exceeded 7 days”.

And the “Time to steady state of intracellular islatravir-TP” value ([1]; oral QD dosing of islatravir)?
Its value is at most 28 days.

And the “Intracellular half-life of islatravir-TP” value ([1]; single oral doses of islatravir)?
The value was 118 to 171 h.

With `C#C[C@]1(CO)O[C@@H](n2cnc3c(N)nc(F)nc32)C[C@@H]1O` [Islatravir, 4'-Ethynyl-2-fluoro-2'-deoxyadenosine] as the compound, how does the Tolerability ([2]; treatment-naive people living with HIV-1, oral doses 0.5–30 mg) read?
Its Tolerability is “generally well tolerated”.

And the “Metabolism by CYP enzymes” value (CYP enzymes)?
Its value is “not metabolized by CYP enzymes”.

And the Tolerability (Safety and tolerability)?
The Tolerability was “generally well tolerated”.

What about the AUC(0-t) ([3]; human, plasma, oral, 2.25 mg) of the same compound?
The AUC(0-t) was 0.254 µM·h.

And the Cmax ([3]; human, plasma, oral, 2.25 mg)?
Its Cmax is 63.5 nM.

And the Tmax ([3]; human, plasma, oral, 2.25 mg)?
The Tmax was 0.52 h.

And the “Time to steady-state plasma concentrations” value ([1]; oral QD dosing)?
The value was about 14 days.

What about the Half-life of islatravir [1, 5] of the same compound?
Its Half-life of islatravir is 49 to 61 h.

What about the “Time at which peak plasma concentrations were attained” value [1, 5] of the same compound?
Its value is ~ 0.5 h.

What does the source list for `Cn1c(Cn2ccc(C(F)(F)F)c(Oc3cc(Cl)cc(C#N)c3)c2=O)n[nH]c1=O` [Doravirine]?
Tolerability ([2]; doses of up to 1,200 mg in clinical studies): generally well tolerated; Inhibition or induction of CYP enzymes (CYP enzymes; in vitro): not an inhibitor or inducer of CYP enzymes; Tolerability (Safety and tolerability): generally well tolerated; Doravirine C24h, GMR (90% CI), (doravirine + islatravir)/doravirine ([3]; doravirine 100 mg QD with vs without islatravir 2.25 mg QD): 1.12 (0.95–1.32); AUC(0-t) ([3]; human, plasma, oral, 100 mg): 34 µM·h; Cmax ([3]; human, plasma, oral, 100 mg): 2440 nM; Tmax ([3]; human, plasma, oral, 100 mg): 2.5 h; concentration at 24 h ([3]; human, plasma, oral, 100 mg): 773 nM; Apparent terminal half-life ([4]; 6–1200 mg orally): 12 to 21 h; Time to attainment of steady state ([4]; QD dosing, 200 mg orally): approximately 5 days; Range of median Tmax previously reported [4]: 1 to 4 h; Reduction of doravirine exposure on coadministration with rifabutin ([4]; moderate CYP3A4 inducer): 50%; Reduction of doravirine exposure on coadministration with rifampin ([4]; strong CYP3A4 inducer): 88%
